Results of several laboratories.
Compare with care: the assays were run in different laboratories.
Target: Tyrosine-protein kinase JAK2 (JAK2, Homo sapiens, UniProt O60674)
Read-out: enzyme activity
Mode: inhibitor

With `COc1cc(Cl)c(C(=O)N[C@@H](CN[C@H]2CC[C@@H](N)CC2)Cc2ccc(C#N)cc2)cc1-c1ccc(CN[C@H](C)c2ccc(C)cc2)o1` the remaining activity was 104% (1 µM).
`O=C(NCCCNc1nc(Nc2cccc(CN3CCOCC3)c2)ncc1C1CC1)C1CCC1` gave a remaining activity of 46% (radiometric; 1 µM).
The remaining activity of `Cn1c(=O)n(-c2ccc(C(C)(C)C#N)cc2)c2c3cc(-c4cnc5ccccc5c4)ccc3ncc21` is reported as 24% (10 µM).
With `COc1cc(Nc2cnc(C#N)c(O[C@H](C)CN(C)C)n2)ncc1-c1cnn(C)c1` the remaining activity was 41% (radiometric; 10 µM).
The remaining activity of `Cc1cnc(NC2CCOCC2)nc1-n1cnc(C(=O)NC(CN)c2cc(F)cc(Cl)c2)c1` (stereo not shown) is reported as 104% (radiometric; 1 µM).
With `Brc1cnc(Nc2cccc(CN3CCOCC3)c2)nc1NCCc1c[nH]cn1` the remaining activity was 6% (radiometric; 1 µM).
For `Oc1cccc(-c2nc(N3CCOCC3)c3oc4ncccc4c3n2)c1`, the remaining activity was 93% (10 µM).
The remaining activity of `Cc1ccc(C(=O)Nc2ccc(CN3CCN(C)CC3)c(C(F)(F)F)c2)cc1C#Cc1cnc2cccnn12` is reported as 58% (23.5 nM).
The remaining activity of `Cc1nn(CC(F)(F)F)cc1Nc1ncc(Br)c(NCc2ccc(S(N)(=O)=O)cc2)n1` is reported as 70% (radiometric; 1 µM).
With `CC(C)(C)c1nc(-c2cccc(NS(=O)(=O)c3c(F)cccc3F)c2F)c(-c2ccnc(N)n2)s1` the remaining activity was 90% (radiometric; 1 µM).
`O=C(Nc1cccc(Nc2ncc(Br)c(NCCc3cnc[nH]3)n2)c1)N1CCCC1` has a remaining activity of 24% (radiometric; 1 µM).
`O=C(Nc1cnn(-c2csc(C(=O)NC3COC3)c2)c1)Nc1c(F)cccc1Cl` has a remaining activity of 96.5% (5 µM).
The remaining activity of `CC(C)(O)[C@H]1CC[C@H](Nc2ccc3ncc(-c4cccc(C(F)(F)F)c4)n3n2)CC1` is reported as 24.8% (1 µM).
For `CC(C)(C)c1nc2c(s1)c1nc(N)ncc1c1ccc(NS(=O)(=O)c3c(F)cccc3F)c(F)c12`, the remaining activity was 85% (radiometric; 1 µM).
For `O=C(Nc1cnn(-c2csc(C(=O)NC3COC3)c2)c1)Nc1ccccc1Cl`, the remaining activity was 98.2% (5 µM).
With `CN1CCc2cc(Nc3ncc(C4CC4)c(NCCCNC(=O)C4CCC4)n3)ccc2C1` the remaining activity was 44% (radiometric; 1 µM).
